The series concerns MS2 coat protein. The series can be described thus: apparent Kd, MS2 coat protein; higher = weaker binding; RNA-MaP array; FMN 200 µM where present. In outline:
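Green signal was scaled to red-channel RNA signal and control-cluster median Fmax, and the apparent Kd was taken as the median of filtered per-cluster binding-curve fits. The binding series used SNAP-549-labelled MS2 coat protein from 0.7 or 1.5 nM, doubling to 3 µM, on designs transcribed by stalled E. coli RNA polymerase on Illumina sequencing-chip clusters. Each series ran without and then with constant ligand in 100 mM Tris-HCl pH 7.5, 80 mM KCl, 4 mM MgCl2, BSA, DTT, yeast tRNA and Tween-20.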

The mark [1] stands for this setting: designed as: ON switch for flavin mononucleotide, no ligand.
Setting [2] is: ligand present: flavin mononucleotide, designed as: ON switch for flavin mononucleotide.
[3] abbreviates: designed as: OFF switch for flavin mononucleotide, no ligand.
Where [4] appears, read: ligand present: flavin mononucleotide, designed as: OFF switch for flavin mononucleotide.

The values that follow come from the EternaBench riboswitch data.

For orientation: apparent Kd means a dissociation constant that holds for the conditions of the assay. In the case of “GGAGACCUCACAGGAUAUGCUGGACUUUGUCCAGCAGAAGGGUGAAUACAUGAGGAUCACCCAUGUGGUCUCCAAAUAUUUAAU”, the “apparent Kd” value by setting is: under setting [1], 1170 nM; under setting [2], 75.3 nM.

Turning to “GCAGGCUUCGAGAAGGACAUGAGGAUCACCCAUGUGCGUGUGAAGCAGCCGUGAGGCUGCAUCAUGUAGGAUAUCGGAGUCUGA”, the “apparent Kd” value reads like this: under setting [3], 74.5 nM; under setting [4], 500 nM.

For the sequence “AAUACUACAGGAUAUACAUGGGUGAUCCUCAUGUCCCUUCUACAUGAGGAUCACCCAUGUAGAAGGGUAGUACA”, the “apparent Kd” value reads like this: under setting [3], 13.4 nM; under setting [4], 8.3 nM.

Regarding “AGCAGACGAGGAUAUAGAUUUGUUGACAUGAGGAUCACCCAUGUGAUCGAUCUAUUAUAUUUAGAAGGUGUCUGCU”, the “apparent Kd” value by setting is: under setting [3], 12.9 nM; under setting [4], 13.5 nM.

Regarding “CGGUCACAUGAGGAUCACCCAUGUACCUACCCGAUGAAGUCGCAGGAUAUCCAUUACUUUACGUAGGAGAAGGGUGACGCUCGC”, the “apparent Kd” value under setting [1] was found to be 49.7 nM and the “apparent Kd” value under setting [2] was determined as 79.3 nM.

For the sequence “UGUUGUAUUACAGGAUAUCUAGUAUUUUUGUUUAGAGAAGGGUAUUCACAUGAGGAUCACCCAUGUAUAUACGAGGAAGUUGUG”, the “apparent Kd” value is 57.2 nM under setting [1] and 63.7 nM under setting [2].

As to “AGGAUGUUAGGAUAUCGGAGAUGCGGGAGGAGGUGGAGGUACGAGAAGGAACAUGAGGAUCACCCAUGUGGAAG”, the “apparent Kd” value is, setting by setting: under setting [3], 20.3 nM; under setting [4], 19.9 nM.

As to “ACGGUUUACCAGAAGGACAUGAGGAUCACCCAUGUAGGAUAUGGGAAGUUGGUCUCCUUCAAAUAAGGCCCUCAGAGCUUCAAA”, the “apparent Kd” value amounted to 446 nM under setting [1] and 31.2 nM under setting [2].

Consider “GCAUUUGAGCAGGAUAUAGCCUGAACAUAAUGGUUAGAAGGGCUCACAUGAGGAUCACCCAUGUGGUGUCCUAA”, for which the “apparent Kd” value runs as follows: under setting [3], 12.8 nM; under setting [4], 36 nM.

As to “AAAGGACGAGGAUAUACAUGAGGAUCACCCAUGUAAGAAGCAUAAUAAAAUAACUUAUGUAGAAGGCGUCCAAA”, the “apparent Kd” value runs as follows: under setting [3], 20.5 nM; under setting [4], 84.4 nM.

As to “GCUGGUCGAGGAUAUAUAUGACGUGCUUCGGCACGAAGGUCACAUGAGGAUCACCCAUGUAGAAGGCGACCAGC”, the “apparent Kd” value under setting [3] came out at 56.4 nM and the “apparent Kd” value under setting [4] worked out at 390 nM.

With “CUUUUGUCAGGAUAUGAGUAGUAGAACAAUAGUACUACUACUCAGAAGGGACAUGAGGAUCACCCAUGUUCCUC”, the “apparent Kd” value under setting [3] amounted to 16.6 nM and the “apparent Kd” value under setting [4] came out at 50.5 nM.

For the sequence “GGGUCAACAUGAGGAUCACCCAUGUAGGAUAUCGCUAUUGUAAUCAUGAAACAUGAUUACAAUAGCGAGAAGGACAUAUGCAAA”, the “apparent Kd” value by setting is: under setting [3], 11.3 nM; under setting [4], 23.4 nM.

With “AUGCUUUUUGUAGGAUAUACAUUUUGUACGUAUGUAGAAGGACAUGAGGAUCACCCAUGUAAAUUAUUAUUAAAUAUCAUACUU”, the “apparent Kd” value under setting [3] was found to be 45.8 nM and the “apparent Kd” value under setting [4] came to 31.8 nM.

On to “AGCACGAAAGUGCAACGAUGUACGAGAAGGACAUGAGGAUCACCCAUGUAGGAGUAACUCCAAAUGUAGGAUAUCGUACAUCGA”, for which the “apparent Kd” value is, setting by setting: under setting [3], 568 nM; under setting [4], 79 nM.

As to “GAAUAUUCGUGGUACAUGAGGAUCACCCAUGUGUCUUUACAUGAGGAUAUGGAUUCUAAUUGGAUCCAGAAGGCAUGAAUAUUC”, the “apparent Kd” value came to 75.5 nM under setting [1] and 31.2 nM under setting [2].

For the sequence “AAAAAACAUGAGGAUCACCCAUGUGAGGAUAUGCGAAAAAAAAAAAAAAAAAAAAAAAGCAGAAGGUACAAAAA”, the “apparent Kd” value stood at 92.2 nM under setting [3] and 47.6 nM under setting [4].

On to “AGCUGGUGACAGCAUCGAGCUUAACAUGAGGAUCACCCAUGUAGAAGGCUGUACGGUUACCGUACAGAGGAUAUACAUAGCUCG”, for which the “apparent Kd” value is, setting by setting: under setting [3], 6.79 nM; under setting [4], 7.04 nM.

For “GGCGGUUUACAAGGAUAUUAGAAACAGACCAAAUAAGAAGGUGUUAUCUGGCAAUGCGAAAGCAGACAUGAGGAUCACCCAUGU”, the “apparent Kd” value by setting is: under setting [1], 58.3 nM; under setting [2], 57.1 nM.

Regarding “AGUCGGAGCAGAGGAUAUUACAUGAGGAUCACCCAUGUAUUAAAUGGAAGCUGGAAACAGCAAUGUAAGAAGGCUGCUCCGACA”, the “apparent Kd” value under setting [3] stood at 62.4 nM and the “apparent Kd” value under setting [4] turned out to be 284 nM.

With “UCCUACAUGGGAGGAUAUGGGAAGAUACAUGAGGAUCACCCAUGUUUAAGAAUGCCGAGAGGCAACUAGAAGGCCCAUGUAGGU”, the “apparent Kd” value reads like this: under setting [1], 876 nM; under setting [2], 54.4 nM.

“UAAAUGUGAGGAUAUUCGAAUAACACGGAGACGUGUUGUUCGGAGAAGGCACAUGAGGAUCACCCAUGUUCCUU”: the “apparent Kd” value by setting is: under setting [3], 22.7 nM; under setting [4], 219 nM.

Consider “UUUUUUUAUAAGGAUAUGGGAGUCGAUAGACACCCAGAAGGUAUAACAUGAGGAUCACCCAUGUGUCCUUUUUU”, for which the “apparent Kd” value amounted to 21.2 nM under setting [3] and 24.1 nM under setting [4].

On to “CAACAGUCAGGAUAUGCAAAAAAAACGCAACGCAAAAAAAAGCAGAAGGGACAUGAGGAUCACCCAUGUUGUCG”, for which the “apparent Kd” value was determined as 30.2 nM under setting [3] and 26.3 nM under setting [4].

As to “AUCAUCUUGUCAGGAUAUGCGUGUCGACGAAAGUAGACAAUCUUGAUAACAUGAGGAUCACCCAUGUAGAAGGGACGAGAUGAU”, the “apparent Kd” value under setting [3] came out at 21.6 nM and the “apparent Kd” value under setting [4] came to 24.5 nM.

As for “UUUAAGUCAGGAUAUCGUUAAUUUAAUUAUUUGUUUUAGUUCGAGAAGGGACAUGAGGAUCACCCAUGUAAUUU”, the “apparent Kd” value runs as follows: under setting [3], 38.8 nM; under setting [4], 41.8 nM.

For “CAUGUGUAAGGAUAUGACAAUGGUAUCGAAAGAUACCAUUGUCAGAAGGUACAUGAGGAUCACCCAUGUGGAUC”, the “apparent Kd” value came out at 198 nM under setting [3] and 91 nM under setting [4].

Turning to “UUCGUGUAAGGAUAUACGACCCAUCCCAUUGGGAUGGGCACGUAGAAGGUACAUGAGGAUCACCCAUGUGCUCC”, the “apparent Kd” value runs as follows: under setting [3], 26.8 nM; under setting [4], 167 nM.

Take “AGCACGAAAGUGCAACGAUGUAGCAGAAGGACAUGAGGAUCACCCAUGUAAGCAGUAUCUGCAAUGUAGGAUAUGCUACAUCGA”: the “apparent Kd” value runs as follows: under setting [3], 13.6 nM; under setting [4], 119 nM.

As to “GAGCGAAAGCUCAAUGUCGAUAGCAGAAGGACAUGUAAAACCAUGAAAACAUGAGGAUCACCCAUGUAGGAUAUGCUAUCGACU”, the “apparent Kd” value under setting [3] was determined as 9.7 nM and the “apparent Kd” value under setting [4] worked out at 95.8 nM.

For the sequence “AAUUGGAUCCAGAAGGCAUGGACGACCCGUCACAUUAACAUGAGGAUCACCCAUGUAUAAAGACAUGAGGAUAUGGAUCCUAAA”, the “apparent Kd” value runs as follows: under setting [1], 25.7 nM; under setting [2], 7.99 nM.

In the case of “GGAUAGGACAGAGGAUAUACGUGCUAGAGAUGCUAGCAAAAUUUCCUCACAUGAGGAUCACCCAUGUAGAAGGCUGUCCUAUCG”, the “apparent Kd” value came to 15.8 nM under setting [3] and 393 nM under setting [4].

In the case of “UGGUUGCGAGUAGGAUAUGGUGUUUUUGUUUGGUUAGAAGGGUUCGUGAUUGUGACAUGAGGAUCACCCAUGUGUGUUGUUGUU”, the “apparent Kd” value runs as follows: under setting [1], 63.6 nM; under setting [2], 70.5 nM.

Consider “GAUUACAAGUAAGGAUAUGUAUAUGAAACAUAUACAGAAGGUACAUGAGGAUCACCCAUGUUCUUGCAAAGCGAAUAUGUAAUC”, for which the “apparent Kd” value runs as follows: under setting [3], 17.3 nM; under setting [4], 21 nM.

As for “ACUAUACGAGGAUAUGCUGUCAAUACUCCGGAGUUAGUAUGACAUGAGGAUCACCCAUGUAGAAGGCGUAUACU”, the “apparent Kd” value came out at 26.7 nM under setting [3] and 19.6 nM under setting [4].

Regarding “UUUACGAAAGUCGAACGAUGUAGCAGAAGGACAUGAGGAUCACCCAUGUCAGCUGUAACAGCCAUGUAGGAUAUGCUACAUCCC”, the “apparent Kd” value is, setting by setting: under setting [3], 5.24 nM; under setting [4], 6.49 nM.

Turning to “AAGAUGCGGAUAGGAUAUGGAAAUUAAUAAAGACCAGAAGGAUUGGUCACACAACAUGAGGAUCACCCAUGUGUGUGUUGUGAA”, the “apparent Kd” value runs as follows: under setting [3], 13.6 nM; under setting [4], 10.6 nM.

Turning to “AGGAAGUGAGGAUAUGCUGCUCGUCACUUGCGUGAUGAGUAGCAGAAGGCACAUGAGGAUCACCCAUGUAAAGA”, the “apparent Kd” value came to 40.2 nM under setting [3] and 55.1 nM under setting [4].

Regarding “GAGCGAAAGCUCAAUGUCGAUAGCAGAAGGACAUGAAUAACAUGAAUAACAUGAGGAUCACCCAUGUAGGAUAUGCUAUCGACU”, the “apparent Kd” value runs as follows: under setting [3], 11.1 nM; under setting [4], 108 nM.

For “UGAAACUACGAGAAGGACAUGUGGUCCUUCAGUUACAUGAGGAUCACCCAUGUAGGAUAUCGUAGUUUCAGGAUCGUGAGAUCA”, the “apparent Kd” value runs as follows: under setting [3], 34.7 nM; under setting [4], 14.6 nM.

Take “UUAAAUCAUGUAGGAUAUGCAUGGCGAAGCUACGCAGAAGGACAUGAGGAUCACCCAUGUUCUAGCGUCUGAGUUCAGAUGCAA”: the “apparent Kd” value is 20.9 nM under setting [3] and 41.7 nM under setting [4].

For the sequence “GAAUGUUGAGGAUAUACAUGAGGAUCACCCAUGUGUUAGCAGAGUCUGCCCGUCUUCAGUAGAAGGCAACAUUC”, the “apparent Kd” value by setting is: under setting [3], 17.2 nM; under setting [4], 42.4 nM.

Turning to “AUCAGCUCGUCAGGAUAUACGUCACUGCUUCGGCAGUGUGGUAAGGUCACAUGAGGAUCACCCAUGUAGAAGGGACGAGCUGAU”, the “apparent Kd” value under setting [3] stood at 8.32 nM and the “apparent Kd” value under setting [4] was 120 nM.

For the sequence “CCACGUCACAUCUACAUGAGGAUCACCCAUGUCGAAAGACAUGAGGAUAUGCAUCCUAAUUGGAUGCAGAAGGCAUGGACGUGG”, the “apparent Kd” value is, setting by setting: under setting [1], 1080 nM; under setting [2], 71.2 nM.

Consider “CUUUUGUGAGGAUAUCAGUAGUAUAAAAUUAAAAUUACUACUGAGAAGGCACAUGAGGAUCACCCAUGUUCCUC”, for which the “apparent Kd” value under setting [3] was 35.2 nM and the “apparent Kd” value under setting [4] was found to be 201 nM.

Turning to “GCGUCAGUUUCACAUGUAAUACAUGAGGAUCACCCAUGUUACUAGGAUAUGUAUUAGAAUUAUCAACAGAAGGAGUAAUGACGC”, the “apparent Kd” value by setting is: under setting [3], 11.1 nM; under setting [4], 12.8 nM.

For “UUUUUUGUUGUGAGGAUAUCGUAUUCUUUUUGUUACGAGAAGGCACAUGAGGAUCACCCAUGUUUCUUGAUGUU”, the “apparent Kd” value by setting is: under setting [3], 15.8 nM; under setting [4], 27.3 nM.

Take “GUAACAUGAGGAUCACCCAUGUCGUGCUAGAUGAGUUCUGGUGAGGAUAUACAUGGUAAAUAACUGUAGAAGGUGCUGGGUACA”: the “apparent Kd” value under setting [1] stood at 159 nM and the “apparent Kd” value under setting [2] came to 167 nM.
